Myeloid diff MLP – compounds promoting myeloid differentiation; 360,000 compounds, 1% hits; ER-HoxA9 myeloid progenitors, lysozyme-GFP differentiation, flow cytometry; calls only at 10 µM;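 active = normalized GFP-positive differentiation at or above the plate's own cutoff, the solvent-only control mean plus 3 SD; inconclusive = no clear call, values can overlap the other calls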;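 note: cells exposed to compound for four days before flow analysis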
MC4R ag barr – agonists of human melanocortin 4 receptor (MC4R) beta-arrestin | U2OS MC4R beta-arrestin complementation, luminescence; percent of melanotan II response, DMSO zero | activation, % at 8.9 µM | 360,000 compounds, 0.98% hits;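 active = activation above a per-plate cutoff, the mean activation of sample wells on that plate plus 3 SD, cut at about 8% in these data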
MC4R antag cAMP – human MC4R antagonism in cAMP assay; MC4R-expressing cells, MTII-stimulated cAMP, LANCE TR-FRET; inhibition, % at 6.5 µM; 360,000 compounds, 0.48% hits; AID 540295;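 active = inhibition above its plate's cutoff, the mean of tested wells on that plate plus 3 SD, cut at about 29% in these data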;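 note: 0% = Melanotan II alone and 100% = Melanotan II plus saturating MCL0020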
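Test system: U2OS cells stably expressing human melanocortin 4 receptor (MC4R); also added: Melanotan II challenge; compound: 6.5 µM single dose; timing: 30-min compound preincubation, 1-h Melanotan II challenge, 1-h detection, room temperature; signal: Eu-cAMP/anti-cAMP TR-FRET, emission 671 nm; repeats: one well per compound, no replicates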
Exocytosis inh – blocks lytic granule exocytosis; TALL-104 LAMP-1 surface exposure, flow cytometry; cells stimulated with thapsigargin and PMA; inhibition, % at 10 µM; 360,000 compounds, 0.66% hits;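 active = inhibition above about 55%, limit read from the data; inconclusive = no clear call, values can overlap the other calls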
EBI2 block – antagonists of human EBI2 receptor; P32249; EBI2 beta-arrestin recruitment, luminescence, 7a,25-OHC stimulated; inhibition, % at 5 µM; 360,000 compounds, 0.81% hits; in the data active = inhibition above about 38%;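 note: enzyme fragment complementation signal reports receptor beta-arrestin coupling in cells; 0% = agonist plus DMSO wells and 100% = wells without agonist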
MC4R barr ag – human MC4R beta-arrestin agonism confirmation | shares compounds with MC4R ag barr | U2OS MC4R beta-arrestin recruitment, luminescence; scaled DMSO 0%, Melanotan II 100% | activation, % at 8.9 µM | 2,400 compounds, 31% hits | AID 602192;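 active = mean activation across replicates above the hit cutoff set in the earlier primary screen, cut at about 8% in these data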
MOR DOR agonist – counter-screen for MC4R agonists: agonists of mu-delta opioid heterodimer; shares compounds with MC4R ag barr; activation, % at 9.2 µM; 2,400 compounds, 5.8% hits; U2OS PathHunter beta-arrestin, beta-gal luminescence; percent of deltorphin B response, DMSO zero;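 active = mean activation across replicates exceeds the hit threshold derived in the earlier primary screen, cut at about 18% in these data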;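 note: 100% = deltorphin B at 0.9 µM final and 0% = DMSO alone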
* marks the source's active call; other numbers are inactive results; i = inactive; ? = inconclusive; · = no result given. Shown are actives, neighbours in structure and some others; about 3.7% of the full set was active somewhere.

SMILES | Myeloid diff MLP | MC4R ag barr | MC4R antag cAMP | Exocytosis inh | EBI2 block | MC4R barr ag | MOR DOR agonist
CC1CCCCN1S(=O)(=O)c1ccc(S(=O)(=O)N2CCN(c3ccccc3)CC2)cc1 (centres undefined) | i | 9.8* | 2.4 | -0.5 | -15.8 | 15.2* | 4.0
COc1ccc(-c2ccc(/C=C3/C(=N)N4C=CSC4=NC3=O)o2)c([N+](=O)[O-])c1 | i | 19.8* | -3.5 | 3.5 | -46.0 | 2.6 | 2.4
O=C1NC[C@@H](c2ccccc2)OC(=O)[C@@H](Cc2ccc(F)cc2)CC/C=C/C[C@H]1CC(=O)N(CCO)Cc1ccccc1 | ? | -1.6 | 7.1 | 16.2 | 16.9 | · | ·
O=C(Nc1cc(F)cc(F)c1)c1ccc(NCCc2ccccc2)c([N+](=O)[O-])c1 | i | 10.2* | -3.6 | 5.4 | 22.6 | -0.8 | 5.2
COC(=O)C[C@H]1CC[C@@H]2[C@H](COC[C@H](O)CN2S(=O)(=O)c2ccccc2OC)O1 | i | · | · | 7.5 | -3.5 | · | ·
Cc1cccc(C)c1NC(=O)C1(C)CN(S(C)(=O)=O)CC(=O)N1CCc1ccc(O)cc1 (centres undefined) | i | · | · | -3.4 | -4.8 | · | ·
Cc1cc(C)c(S(=O)(=O)N2CCCCC2CCNC(=O)C(=O)NCCN2CCOCC2)c(C)c1 (centres undefined) | · | -3.1 | 14.9 | 1.5 | -2.4 | · | ·
CN1C[C@@H]2[C@@H]3C(=O)N(Cc4ccccc4)C(=O)[C@@H]3[C@](C)(C1=O)N2C(=O)c1ccc(Br)cc1 | i | -2.2 | -0.5 | 5.0 | -0.7 | · | ·
COc1ccc(NC(=O)Nc2cccc3c2O[C@@H](CN(C)S(=O)(=O)c2cn(C)cn2)[C@@H](C)CN([C@H](C)CO)C3=O)cc1 | i | -0.8 | 9.8 | 0.8 | -14.0 | · | ·
CC(C)c1ccc(NC(=O)C2CCN(c3ncnc4c3nc3n4CCCCC3)CC2)cc1 | i | 27.1* | 24.9 | -7.6 | 12.0 | 0.8 | 15.3
CCOc1cc(/C=N\NC(=O)c2ccc(NC(=O)C(C)(C)C)cc2)ccc1OC(=O)c1ccc(C)cc1 | i | 4.2 | -3.5 | -0.8 | 11.9 | · | ·
Cc1ccc(C(C)C)c(OCc2nn(CC(=O)c3ccc(Cl)cc3)c3[n+]2CCCCC3)c1 | i | 40.5* | 14.3 | 4.0 | 0.3 | 18.6* | 34.3*
COCc1cc(C)nc(OCC(=O)N/N=C/c2ccccc2O)c1C#N | i | -1.6 | 2.6 | -2.0 | -2.5 | · | ·
Cc1nc2c3ccccc3nc(SCC(=O)c3ccc(Cl)cc3)n2n1 | i | 10.7* | -1.2 | -3.1 | 20.6 | 14.0* | 4.5
Cc1ccc(C(=O)NC(=S)Nc2ccc(NC(=O)c3cccc(Cl)c3)cc2)cc1 | i | 12.1* | 4.5 | 1.4 | 16.6 | 13.3* | 8.3
COc1cccc(Sc2ccccc2/C=N/NC(N)=O)c1 | · | 0.4 | -9.8 | 2.1 | -10.1 | · | ·
Cn1cnnc1-c1cccc(NC(=O)c2cc(F)c(F)cc2Cl)c1 | i | -1.4 | 1.6 | 1.3 | -5.4 | · | ·
Cc1sc2nc(C)n(/N=C/c3ccccc3O)c(=O)c2c1C | i | 13.2* | 5.5 | -0.5 | -0.4 | 3.0 | 3.0
CCCCCCCCCCCCCCCC[n+]1cccc2ccccc21 | · | 18.4* | -8.3 | 40.5 | -19.2 | 34.3* | 22.8*
Cc1cc(C)nc(SCc2nnc(SCC(=O)Nc3ccc(Cl)c(C(F)(F)F)c3)o2)n1 | i | 10.7* | 10.3 | 4.6 | 1.6 | 6.9 | 9.2
CCCSc1ccc(C(=O)Nc2ccc(Cl)cc2)cn1 | i | 4.8 | -4.5 | 0.2 | 42.7 | · | ·
CC(C)c1ccccc1NC(=O)Nc1nc(C(N)Cc2ccc(C(F)(F)F)cc2)cs1 (centres undefined) | i | 15.4* | 6.9 | 15.6 | 0.0 | 13.5* | 17.1
Cc1cccc(C)c1NC(=O)C(=O)NCCc1c[nH]c2ccccc12 | i | -1.7 | 9.7 | 0.5 | 6.5 | · | ·
COc1ccc(-n2c(C)nnc2SCC(=O)NC2CC2)cc1 | i | -2.5 | -0.5 | 0.3 | -3.7 | · | ·
O=C(COC(=O)/C=C/c1cccc(Cl)c1)Nc1ccc(N2CCOCC2)cc1 | i | 9.8* | -2.8 | -0.6 | 8.7 | -0.3 | 8.1
CCc1ccc(C2NC(=S)NC3=C2C(=O)N(c2ccccc2OC)C(c2ccc(CC)cc2)N3)cc1 (centres undefined) | i | 17.9* | 4.8 | 6.9 | -17.9 | 13.9* | 4.0
COc1ccccc1CNC(=O)[C@H](C)NC(=O)C1CCN(C(=O)[C@@H]2CCCN2C(=O)OC(C)(C)C)CC1 | i | 0.7 | 19.5 | 4.6 | -2.5 | · | ·
CC(=O)Nc1ccc(-c2ccnc3c2CC(C(=O)Nc2cccc(Oc4ccccc4)c2)O3)cc1 (centres undefined) | i | -2.8 | 8.2 | 1.8 | 12.6 | · | ·

High-throughput results (PubChem BioAssay)
